ChEMBL document CHEMBL1150273, “Aza-peptidyl Michael acceptors. A new class of potent and selective inhibitors of asparaginyl endopeptidases (legumains) from evolutionarily diverse pathogens” (J Med Chem, 2008)
pIC50: −log10 of the molar value. Active and inactive are the calls of the source. No cut-off for these calls is given here.

Tests used:
Caspase-8 (Homo sapiens) = Caspase-8 (Homo sapiens) (UniProt Q14790); experiment: Inhibition of caspase 8 assessed as ratio of pseudo-first-order inhibition rate constant to inhibitor concentration
Summary of the method: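 Caspase-8 at 50 nM final, assayed in the same Pipes/NaCl/CHAPS/sucrose/DTT buffer, pH 7.2, 37 °C with Ac-Asp-Glu-Val-Asp-AMC by the progress curve method; inhibitor stocks 5 × 10^-3 to 2.42 × 10^-6 M in DMSO; rates corrected for substrate using KM 6.79 µM.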

Caspase-3 (Homo sapiens) = molecular target: T1, Caspase-3 (Homo sapiens) (UniProt P42574); experiment: Inhibition of caspase 3 assessed as ratio of pseudo-first-order inhibition rate constant to inhibitor concentration
T1 sequence (whole entry): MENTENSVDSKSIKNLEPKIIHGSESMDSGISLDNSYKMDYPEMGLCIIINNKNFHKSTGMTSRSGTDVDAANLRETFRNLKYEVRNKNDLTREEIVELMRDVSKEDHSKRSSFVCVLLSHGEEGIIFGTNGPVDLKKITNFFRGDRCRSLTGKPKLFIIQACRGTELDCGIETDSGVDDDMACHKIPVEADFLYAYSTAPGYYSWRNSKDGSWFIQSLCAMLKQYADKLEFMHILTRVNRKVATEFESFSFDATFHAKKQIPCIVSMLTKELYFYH
Summary of the method: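 Caspase-3 (1 nM final) preactivated 10 min at 37 °C in 40 mM Pipes, 200 mM NaCl, 0.2% CHAPS, 20% sucrose mixed 1:1 with 20 mM DTT, pH 7.2; enzyme added to inhibitor plus Ac-Asp-Glu-Val-Asp-AMC; progress curves 20 min at 37 °C (ex 360, em 465 nm); duplicates; rates corrected for substrate (KM 9.7 µM).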

Papain (Carica papaya) = molecular target: T2, Papain (Carica papaya) (UniProt P00784); experiment: Inhibition of papain assessed as ratio of pseudo-first-order inhibition rate constant to inhibitor concentration
T2 sequence (whole entry): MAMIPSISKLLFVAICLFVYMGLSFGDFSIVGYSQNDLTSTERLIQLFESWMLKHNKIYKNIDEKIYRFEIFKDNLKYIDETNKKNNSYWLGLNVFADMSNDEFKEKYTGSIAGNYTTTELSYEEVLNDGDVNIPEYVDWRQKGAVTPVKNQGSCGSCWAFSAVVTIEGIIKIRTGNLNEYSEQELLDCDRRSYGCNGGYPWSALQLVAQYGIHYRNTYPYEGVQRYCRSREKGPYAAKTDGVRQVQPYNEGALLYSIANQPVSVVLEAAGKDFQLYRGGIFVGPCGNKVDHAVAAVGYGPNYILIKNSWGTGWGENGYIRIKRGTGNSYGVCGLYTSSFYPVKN
Summary of the method: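 Papain, about 0.29 mg/mL, incubated with inhibitor in 50 mM Hepes, 2.5 mM DTT, 2.5 mM EDTA, pH 7.5; aliquots taken over time into 53.7 µM Cbz-Phe-Arg-pNA; p-nitroanilide release read at 405 nm at room temperature; pseudo-first-order inactivation kinetics.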

[1] = molecular target: Cathepsin B (Homo sapiens) (UniProt P07858); experiment: Inhibition of cathepsin B assessed as ratio of pseudo-first-order inhibition rate constant to inhibitor concentration
[2] = Inhibition of Schistosoma mansoni AE expressed in Pichia pastoris after 20 mins
Summary of the method: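 Recombinant AE zymogens expressed in Pichia pastoris; SmAE and TvAE1 autoactivated in 0.5 M sodium acetate, 4 mM DTT, pH 4.5, 37 °C, 3 h to overnight; IrAE used without activation. Buffer 0.1 M citrate phosphate, 4 mM DTT, pH 6.8 (SmAE, TvAE1) or pH 5.5 (IrAE). Inhibitor 2.0–0.0002 µM final, 20 min preincubation at room temperature; 10 µM final Cbz-Ala-Ala-Asn-AMC, 20 min; IC50 from RFU/min vs concentration.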

[3] = Stability assessed as half life in citrate phosphate buffer at pH 6.8 in presence of dithiothreitol; format: physicochemical; conditions: citrate phosphate buffer with dithiothreitol
[4] = molecular target: Lys-gingipain HG66 (Porphyromonas gingivalis) (UniProt P72197); experiment: Inhibition of Porphyromonas gingivalis gingipain K assessed as ratio of pseudo-first-order inhibition rate constant to inhibitor concentration
Summary of the method: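 Gingipain K diluted to 4.61 nM in 0.2 M Tris-HCl, 0.1 M NaCl, 5 mM CaCl2, 2 mM DTT, pH 8.0 and incubated with inhibitor (DMSO) at room temperature; aliquots taken at intervals into buffer with Suc-Ala-Phe-Lys-AMC; fluorescence at 465 nm; pseudo-first-order kinetics.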

[5] = molecular target: T3, Calpain-1 catalytic subunit (Homo sapiens) (UniProt P07384); experiment: Inhibition of calpain 1 assessed as ratio of pseudo-first-order inhibition rate constant to inhibitor concentration
T3 sequence (whole entry): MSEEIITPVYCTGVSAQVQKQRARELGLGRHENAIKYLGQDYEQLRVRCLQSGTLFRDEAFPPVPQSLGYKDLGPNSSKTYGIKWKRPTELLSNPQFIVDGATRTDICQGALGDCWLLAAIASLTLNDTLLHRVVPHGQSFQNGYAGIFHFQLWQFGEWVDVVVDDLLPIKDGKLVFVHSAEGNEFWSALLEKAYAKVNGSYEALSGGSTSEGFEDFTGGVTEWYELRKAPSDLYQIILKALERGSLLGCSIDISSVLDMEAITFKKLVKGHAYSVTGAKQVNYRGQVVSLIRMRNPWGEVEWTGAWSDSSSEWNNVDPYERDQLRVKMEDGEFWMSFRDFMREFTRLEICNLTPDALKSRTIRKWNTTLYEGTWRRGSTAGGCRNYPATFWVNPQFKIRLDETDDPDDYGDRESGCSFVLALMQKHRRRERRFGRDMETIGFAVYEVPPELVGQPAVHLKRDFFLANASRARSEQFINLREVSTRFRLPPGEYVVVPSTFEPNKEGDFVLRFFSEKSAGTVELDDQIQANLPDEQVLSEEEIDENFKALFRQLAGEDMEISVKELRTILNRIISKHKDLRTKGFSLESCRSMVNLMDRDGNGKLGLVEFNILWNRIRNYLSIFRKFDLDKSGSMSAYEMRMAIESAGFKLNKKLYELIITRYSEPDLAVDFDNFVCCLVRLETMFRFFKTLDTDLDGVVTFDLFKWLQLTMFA

Row | Activity (Caspase-8 (Homo sapiens)) | Activity (Caspase-3 (Homo sapiens)) | Ratio (Papain (Carica papaya)) | Activity [1] | half-life [3] | Ratio [4] | Ratio [5] | Activity (Papain (Carica papaya)) | Activity [5] | Ratio [1] | Compound | pIC50 [2]
1 | inactive | inactive | 1 M⁻¹ s⁻¹ | inactive | 17 min | 2 M⁻¹ s⁻¹ | < 1 M⁻¹ s⁻¹ |  |  |  | C[C@H](NC(=O)OCc1ccccc1)C(=O)N[C@@H](C)C(=O)NN(CC(N)=O)C(=O)/C=C/C(=O)N(Cc1ccccc1)Cc1ccccc1 | 7.35
2 | inactive | inactive |  | inactive | 20 min | 1 M⁻¹ s⁻¹ |  | inactive | inactive |  | C[C@H](NC(=O)OCc1ccccc1)C(=O)N[C@@H](C)C(=O)NN(CC(N)=O)C(=O)/C=C/C(=O)N(C)Cc1ccccc1 | 
3 | inactive | inactive |  |  | 3.7 min | 6 M⁻¹ s⁻¹ |  | inactive | inactive | < 1 M⁻¹ s⁻¹ | CCOC(=O)/C=C/C(=O)N(CC(N)=O)NC(=O)[C@H](C)NC(=O)[C@H](C)NC(=O)OCc1ccccc1 | 7.51
4 | inactive | inactive |  | inactive |  | 6 M⁻¹ s⁻¹ |  | inactive | inactive |  | C[C@H](NC(=O)OCc1ccccc1)C(=O)N[C@@H](C)C(=O)NN(CC(N)=O)C(=O)/C=C/C(=O)N(C)Cc1cccc2ccccc12 | 7.46
